Among the data in ChEMBL document CHEMBL4513216, “Probing the Open Global Health Chemical Diversity Library for Multistage-Active Starting Points for Next-Generation Antimalarials” (ACS Infect Dis, 2020) are cytotoxicity values, retold here.

Molecules are shown by their SMILES.

This data set in a line: Toxicity liver stage against HepG2, at 10uM. Type of data set: cell-based. More on the design: test concentration 10 uM, cell line HepG2-A16-CD81EGFP. The note with it: human, HepG2-A16-CD81EGFP cells; read-out: INHIBITION
An outline of the steps:
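Uninfected HepG2-A16-CD81EGFP cells, 3 × 10^3 per well, 1536-well, plated on prespotted compound at 10 μM final, parasite-free screening media added to match infected plates; puromycin 10 μM positive, DMSO 0.5% negative; run in parallel with 48 h PbLuc assay at 37 °C, 5% CO2; viability by CellTiter-Glo luminescence, normalized to controls.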
In the case of `CCN(CC)C[C@H]1CN2CC[C@H]1C[C@@H]2CNC(=O)Nc1ccsc1`, the cytotoxicity at 10 µM was -17.8%.

Consider `CC(C)NC(=O)NC[C@H]1OC[C@@H](NCc2cccs2)[C@@H]1O`, for which the cytotoxicity at 10 µM was -1.48%.

On to `O=C(NC[C@H]1OC[C@@H](NCc2ccccc2F)[C@@H]1O)Nc1ccccc1`, for which the cytotoxicity at 10 µM is -7.3%.

On to `Cc1ccccc1CSc1ncccc1C(=O)N(C)C`, for which the cytotoxicity at 10 µM was -7.24%.

On to `COc1ccc(C(=O)N(CCO)Cc2ccccc2)c(OC)n1`, for which the cytotoxicity at 10 µM was found to be 3.33%.

`O=C(c1cccnc1SCc1ccccc1)N1CCOCC1`: the cytotoxicity at 10 µM was determined as 4.74%.

`O=C(N[C@H]1CCCC[C@@H]1O)c1cccc(-c2nc3ccccc3[nH]2)c1`: the cytotoxicity at 10 µM was -3.65%.

Consider `COCC(=O)N1CCC(=O)N(C2CCCC2)Cc2cc(F)ccc21`, for which the cytotoxicity at 10 µM was -3.3%.

For the compound `O=S(=O)(c1ccc(Cl)cc1)N1C[C@@H]2CCN[C@@H]2C1`, the cytotoxicity at 10 µM was -1.89%.

On to `CC(C)NC(=O)[C@H]1CCS(=O)(=O)[C@@H]2CN(c3ncc(F)cn3)C[C@H]12`, for which the cytotoxicity at 10 µM was -136%.

For `CC(C)N(C)C(=O)C1=NOC2(CCN(C(=O)c3ccnnc3)C2)C1` (stereo unspecified), the cytotoxicity at 10 µM was -119%.

As for `Cc1noc([C@@H]2C[C@H]3OCC[C@H]3N(S(=O)(=O)N(C)C)C2)n1`, the cytotoxicity at 10 µM is -122%.

On to `Cc1nc(CN2CCO[C@H]3CN(C(=O)Cc4cccs4)C[C@H]32)cs1`, for which the cytotoxicity at 10 µM is -124%.

As to `Cc1nc(C(=O)N2C[C@@H]3COC[C@]3(COCc3cccnc3)C2)cs1`, the cytotoxicity at 10 µM is -1.92%.

On to `COc1cc2[nH]c(C(=O)O)cc2c(OC)c1C`, for which the cytotoxicity at 10 µM is -1.51%.

Turning to `Cc1ccc(CN(C)CC2(O)CCCN(C)C2)o1` (stereo unspecified), the cytotoxicity at 10 µM was -8.08%.

Take `CCn1nc(C)c2nc(C(C)C)nc(NCCCn3ccnc3)c21`: the cytotoxicity at 10 µM was 10.8%.

In the case of `CCn1cc(Br)c(C(=O)NCc2cnn(C)c2)n1`, the cytotoxicity at 10 µM is -11.9%.

On to `Nc1nc(N)c2c(n1)OC1(CCN(C(=O)CC3CCNCC3)CC1)C2`, for which the cytotoxicity at 10 µM was 5.41%.

Take `CN(C)c1cc(C2CCCN2C(=O)c2noc3c2CCCC3)ccn1` (stereo unspecified): the cytotoxicity at 10 µM was found to be 9.13%.

For the compound `Cc1ccc(C(=O)N2CCOC(c3ncc(CN(C)C)[nH]3)C2)cc1F` (stereo unspecified), the cytotoxicity at 10 µM amounted to 0.388%.

On to `CCN1C(=O)CC[C@@H]2N(C(=O)CCn3nccc3C)CCCC[C@@]21C`, for which the cytotoxicity at 10 µM is -3.41%.

On to `CNc1cc(C)nc(C2COCCN2CCOc2ccc(F)cc2)n1` (stereo unspecified), for which the cytotoxicity at 10 µM turned out to be 3.18%.

With `O=C(C1CCC1)N1CCC(c2ncc3c(n2)CCNC3)CC1`, the cytotoxicity at 10 µM was -25.1%.

Regarding `Cc1ccc(-n2c(SCC(=O)O)nnc2-c2ccccc2)cc1`, the cytotoxicity at 10 µM was -19.3%.

For `CN1CC(=O)N(C2CCNCC2)Cc2c(NC3CCC3)ncnc21`, the cytotoxicity at 10 µM amounted to 3.9%.

For `O=C(CN1CCCCCC1=O)NC1CCc2nccn2C1` (stereo unspecified), the cytotoxicity at 10 µM was 2.8%.

With `Fc1cccc(C(NCc2ncc[nH]2)c2ccccn2)c1` (stereo unspecified), the cytotoxicity at 10 µM came out at 3.95%.

Regarding `C[C@H](O)c1cnn(-c2ccccc2)c1`, the cytotoxicity at 10 µM was determined as 0.503%.

Regarding `COC(C)c1noc(CN(C)c2nccnc2C#N)n1` (stereo unspecified), the cytotoxicity at 10 µM turned out to be 0.462%.

With `COCCCn1ccc(NC2CCOCC2)n1`, the cytotoxicity at 10 µM worked out at 3.31%.

With `Cn1ccc2c(C(=O)NCC3(C(N)=O)CCOCC3)cccc21`, the cytotoxicity at 10 µM is -1.21%.

`CC(=O)N(C)CC(=O)NC1(c2ccc(Br)cc2)CC1`: the cytotoxicity at 10 µM is -10.7%.

As to `CS(=O)(=O)Nc1cccc(CNC(=O)c2cccs2)c1`, the cytotoxicity at 10 µM is 3.86%.

As to `CCCc1cc(C(=O)NCCN2C(=O)c3ccccc3C2=O)[nH]n1`, the cytotoxicity at 10 µM amounted to 2.29%.

As for `c1ccc(Cc2noc(CN3CCCC3C3CCCCC3)n2)cc1` (stereo unspecified), the cytotoxicity at 10 µM was determined as 11.9%.

Take `Cc1cc(CN2CCc3nn(C)c(=O)cc3C2)no1`: the cytotoxicity at 10 µM was -9.01%.

In the case of `CCN(CC(=O)NC(C)C)S(=O)(=O)N1CCCC(C)C1` (stereo unspecified), the cytotoxicity at 10 µM came to 2.77%.

For the compound `CC(=O)c1c(F)cccc1N1CCC(C(N)=O)CC1`, the cytotoxicity at 10 µM was 6.75%.

For `Cc1nc(CC(=O)N2CCN(Cc3ccc(C#N)cc3)CC2)cs1`, the cytotoxicity at 10 µM turned out to be 1.91%.

With `Cc1noc(CCCC(=O)N(CCC(=O)O)Cc2ccc(F)c(F)c2)n1`, the cytotoxicity at 10 µM is -11.3%.

For the compound `CC1CCN(S(=O)(=O)NC2CCCCNC2=O)CC1` (stereo unspecified), the cytotoxicity at 10 µM is 14%.

On to `CCc1sc(C(=O)Nc2cnn(CC(=O)NC3CC3)c2)cc1C`, for which the cytotoxicity at 10 µM was -2.17%.

As for `N#Cc1ccnc(N2CCN(C(=O)c3ccc4c(c3)CCO4)CC2)c1`, the cytotoxicity at 10 µM was -5.75%.

Take `Cc1ccccc1CS(=O)(=O)CC(=O)N(C)Cc1cccc(F)c1`: the cytotoxicity at 10 µM was determined as 4.8%.

With `CC(C)(C)OC(=O)N1CSC[C@@H]1C(=O)NCc1cccc(C#N)c1`, the cytotoxicity at 10 µM is -5.88%.

Turning to `CC(C)OCCC(=O)Nc1ncn(CC(=O)N2CCCCCC2)n1`, the cytotoxicity at 10 µM is -1.61%.

Turning to `CC(=O)N1CCN(C(=O)NCCCN(C)S(C)(=O)=O)CC1`, the cytotoxicity at 10 µM was -7.33%.

For `Cc1cc(C(=O)N2CCCC2)ccc1NCCO`, the cytotoxicity at 10 µM was -3.87%.

Consider `Cc1oc(C(=O)O)cc1S(=O)(=O)Nc1ccc(Cl)c(Cl)c1`, for which the cytotoxicity at 10 µM is -0.532%.

`Cc1ccc(C)c(Sc2nccn(C)c2=O)c1`: the cytotoxicity at 10 µM was found to be 6.43%.

For `C=C(C)CNC(C)c1ccc(S(C)(=O)=O)c(F)c1` (stereo unspecified), the cytotoxicity at 10 µM was 0.563%.

In the case of `Cn1cc(CN2CCN(Cc3nccn3C)CC2)cn1`, the cytotoxicity at 10 µM amounted to 15.5%.

For `CC(CNC(=O)N1CCN(CC(F)F)CC1)Cc1cccs1` (stereo unspecified), the cytotoxicity at 10 µM was -4.92%.

As to `CSCC(C)(O)CNC(=O)c1ccc(Br)cc1C` (stereo unspecified), the cytotoxicity at 10 µM amounted to 1.57%.

As for `Cn1cc(Br)c(=O)c(NS(=O)(=O)c2ccc(F)cc2)c1`, the cytotoxicity at 10 µM was -8.87%.

Take `COCCN(Cc1ccc(F)cc1Cl)C(=O)c1cccc[n+]1[O-]`: the cytotoxicity at 10 µM worked out at 8.81%.

Regarding `CC(CN1CCOCC1)NC(=O)N(C)Cc1ccc(Cl)s1` (stereo unspecified), the cytotoxicity at 10 µM amounted to 7.21%.

`CC(C)Oc1ncc(C(=O)N2CCC(NC(=O)C3CC3)CC2)cc1Cl`: the cytotoxicity at 10 µM was -20.8%.

In the case of `Cc1ccc(N2CCCN(C(=O)c3cc(Cl)c[nH]3)CC2)nn1`, the cytotoxicity at 10 µM was -9.12%.

For the compound `Cc1nc(C)n(CC2CN(CC(=O)Nc3cccnc3)CCO2)n1` (stereo unspecified), the cytotoxicity at 10 µM was -12%.

`Cc1cn(CC(=O)N(C)Cc2cccc3ncccc23)c(=O)[nH]c1=O`: the cytotoxicity at 10 µM came out at 14.2%.

Take `Cc1cccnc1CN1CCN(c2noc(-c3ccccc3)n2)CC1`: the cytotoxicity at 10 µM was determined as 8.09%.

In the case of `COCc1cc(CNCc2c(C)n(CC(N)=O)c3ccccc23)n[nH]1`, the cytotoxicity at 10 µM is -0.31%.

`CCNC(=O)[C@@H]1C[C@H](N)CN1C(=O)C1(c2ccc(OC)cc2)CCCC1`: the cytotoxicity at 10 µM is 5.67%.

In the case of `Cc1ccoc1C(=O)N1CCC(n2cc(-c3ccsc3)nn2)CC1`, the cytotoxicity at 10 µM was 5.02%.

With `c1cncc(C[C@@H]2CC[C@H](CN3CCCOCC3)O2)c1`, the cytotoxicity at 10 µM was 2.13%.

With `COc1ccc(-n2c(CCC(=O)O)nc3ccccc32)cc1CO`, the cytotoxicity at 10 µM is -0.334%.

Regarding `COCc1noc(CCNC(=O)c2ccc(C3CCCO3)s2)n1` (stereo unspecified), the cytotoxicity at 10 µM stood at 3.19%.

Take `CN1CCN(Cc2cnc(S(=O)(=O)CC3CC3)n2CC2CCCO2)CC1` (stereo unspecified): the cytotoxicity at 10 µM is -2.87%.

In the case of `O=C(c1ccc(=O)[nH]c1)N1CCCC2(C=Cc3ccccc3O2)CC1` (stereo unspecified), the cytotoxicity at 10 µM came to 12.5%.

On to `Cc1cccc(CN(C(=O)CS(C)(=O)=O)C(C)C)c1`, for which the cytotoxicity at 10 µM was determined as 1.68%.

For the compound `CCC/C=C/c1ccc(CN2CCN(C)CC2)cn1`, the cytotoxicity at 10 µM is -8.61%.

For `COC(=O)CCC(=O)NCc1cccnc1N1CCc2ccccc2C1`, the cytotoxicity at 10 µM was -8.09%.

For `COc1cccc2c1OCC(CNC(=O)Cc1c(C)nc(N)nc1C)C2` (stereo unspecified), the cytotoxicity at 10 µM is -140%.

On to `CCN1CC(C(=O)N2CCC(Oc3ccccc3Cl)CC2)CC1=O` (stereo unspecified), for which the cytotoxicity at 10 µM is -22.4%.

As for `CN(CCc1ccccc1)Cc1cc(C(=O)N2CCN(C)C(=O)C2)no1`, the cytotoxicity at 10 µM is -11.6%.

Take `CC(NC(=O)CSCC#N)c1ccc(F)cc1` (stereo unspecified): the cytotoxicity at 10 µM was -2.51%.

With `CN(C)c1ccc(C(=O)N2CCCC2c2cnn(C)c2)cn1` (stereo unspecified), the cytotoxicity at 10 µM is -1.83%.

As for `O=C(O)c1cc(S(=O)(=O)Nc2ccc(F)cc2F)cc2c1OCCO2`, the cytotoxicity at 10 µM was -1.2%.

As for `Cc1nccn1C1CCCN(C(=O)c2sccc2-n2cnnn2)C1` (stereo unspecified), the cytotoxicity at 10 µM is -12.2%.

As to `Cn1cc(CN2CCCN(C(=O)c3ccccn3)CC2)cn1`, the cytotoxicity at 10 µM is -0.514%.

On to `CC(C)c1nc(C2CCCN2CCc2ccncc2)no1` (stereo unspecified), for which the cytotoxicity at 10 µM is -10.8%.

Regarding `O=C(CN1CCCCC1Cn1cncn1)NCCC1=CCCCC1` (stereo unspecified), the cytotoxicity at 10 µM was -7.59%.

Turning to `O=C(NCCCNc1ccccc1)c1scnc1Cl`, the cytotoxicity at 10 µM was 1.83%.

For the compound `COCCN1CCN(Cc2c(C3CCNCC3)[nH]c3ncccc23)CC1`, the cytotoxicity at 10 µM is -23.2%.

In the case of `Cc1nn(C)c(Cl)c1CNCc1cccnc1N1CCCCC1`, the cytotoxicity at 10 µM is -145%.

Take `O=C(NCc1ccccn1)[C@]12COC[C@H]1CN(Cc1ccccc1F)C2`: the cytotoxicity at 10 µM was found to be 6.81%.

For `CN(C)C[C@H]1C[C@@H]2CN(Cc3ccco3)C[C@@H]2O1`, the cytotoxicity at 10 µM was -1.66%.

Consider `FC1(F)CCN(Cc2ccncc2)CC12CCN(c1cnccn1)C2` (stereo unspecified), for which the cytotoxicity at 10 µM turned out to be 3.19%.

As for `CCOCC(=O)N1CCC2(CC1)COC(COCc1ccccn1)C2` (stereo unspecified), the cytotoxicity at 10 µM was -127%.

Take `O=C(C1CC1)N1CCC2(CCN(Cc3cccc(F)c3)CC2)CC1`: the cytotoxicity at 10 µM was -4.07%.

Take `O=C(C[C@@H]1COC[C@H]2CN(Cc3ccc(F)cc3)C[C@@H]12)N1CCCCO1`: the cytotoxicity at 10 µM is -2.26%.

As to `CC(C)N(C)Cc1cnc2n1CCN(C(=O)Cc1ccsc1)C2`, the cytotoxicity at 10 µM was -118%.

For the compound `COc1cccc(C=CCCN2CCCN(C(C)=O)CC2)c1`, the cytotoxicity at 10 µM amounted to 6.67%.

On to `O=C1OCCN1CC(=O)N1C[C@@H]2CC[C@H]1CN(C(=O)c1ccccc1)C2`, for which the cytotoxicity at 10 µM worked out at 5.46%.
